Sampled rows, rich in hits. Any-hit rate of the full collection: about 3.5%.
Ecoli rRNA inh: inhibits bacterial ribosomal RNA function over humanized ribosomes | E. coli WT GFP vs humanized-ribosome RFP mutants, fluorescence, 24 h; stronger effect = lower value; DMSO median 0, no signal -100 | GFP signal change (wild-type ribosome), % (concentration not given with the values) | 350,000 tested, 1.6% active;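 active = significant combined selectivity score with lowered wild-type GFP, culture density cut under 30%, mutant RFP and density less affected; inactive = any of these conditions unmet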
FN deposit inh: fibronectin deposition inhibition. AH1F fibroblasts, Alexa488-fibronectin deposition fluorescence, overnight. 350,000 tested, 0.086% active. inhibition, % at 12.6 µM. AID 743247;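 active = mean inhibition across replicates of 30% or more, regardless of how many single replicates reach that level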;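 also: positive control wells lacked labelled fibronectin entirely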
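Assay system: AH1F fibroblasts assembling fluorescent fibronectin matrix; Amount: 10000 AH1F cells per well; Buffer or medium: DMEM, 2% serum; Probe or stimulus: Alexa488-fibronectin, 24 nM final in well; Doses: single compound dose, delivered by pin transfer; Incubation: 1 h adhesion, overnight exposure; Measured by: fluorescence 485/525 nm; Read-out: fibronectin deposition inhibition.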
PGC1a acetyl inh: lowers PGC1a acetylation signal in U2OS cells | AlphaScreen anti-acetyl-lysine; with virally co-expressed GCN5 acetyltransferase | inhibition, % at 15.6 µM | 350,000 tested, 0.17% active;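 active = every replicate shows inhibition of at least 40%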;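 also: 0% = neutral control wells and 100% = positive control wells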
HIV Env fusion: HIV envelope-mediated fusion inhibition; HeLa-JRFL Env/CEM21 cell fusion, luciferase; inhibition, % at 12.3 µM; 360,000 tested, 1.1% active; AID 651610;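 active = mean replicate inhibition score of at least 50 and every replicate individually at or above 50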;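 also: 0% = plate neutral controls and 100% = maraviroc near 300 nM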
DENV2 CPE rescue: protects cells from dengue virus 2 cytopathic effect; DENV2-infected cells, cytopathic effect rescue, plate reader; CPE inhibition, % at 9.99 µM; 350,000 tested, 1.7% active; AID 651640; in the data active = CPE inhibition above about 20%, passing the limit was not always enough; tested in BHK-21 cells;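 also: 0% = median of neutral control wells and 100% = median of positive control wells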
PglD inh: blocks C. jejuni PglD acetyltransferase activity. AID 602405. purified PglD enzyme, DTNB colorimetric CoA detection. inhibition, % at 12.5 µM. 360,000 tested, 0.098% active; in the data active = inhibition above about 16%, passing the limit was not always enough
An asterisk follows results filed as active; [ ] = another dose, or the depositor's remark.

COc1ccccc1-c1cn(CC[C@H]2CC[C@H](NC(=O)C3CCC3)[C@@H](CO)O2)nn1 was read as Ecoli rRNA inh 0, PGC1a acetyl inh -1, HIV Env fusion 22[16.7 µM], DENV2 CPE rescue 7 and PglD inh 1.
Cc1nc([N+](=O)[O-])c(Br)n1CC(=O)c1ccc(F)cc1 was read as Ecoli rRNA inh -33*, FN deposit inh -1, PGC1a acetyl inh 3, HIV Env fusion 13 and DENV2 CPE rescue 11.
C[C@H](C(=O)N(C)C[C@@H]1OCc2ccccc2-c2ccccc2C(=O)N([C@@H](C)CO)C[C@@H]1C)c1ccccc1 was read as Ecoli rRNA inh -5, FN deposit inh -13, PGC1a acetyl inh -8, HIV Env fusion 58*[16.7 µM], DENV2 CPE rescue inconclusive and PglD inh 2.
For O=C(NCCCCc1ccccc1)c1cccc(NC(=O)c2ccccc2)c1 the results were Ecoli rRNA inh -5, FN deposit inh 10, PGC1a acetyl inh -11, DENV2 CPE rescue -1 and PglD inh -1.
O=C1NC(c2ccccc2)=CC(c2ccccc2)N1 (stereo not given) was read as Ecoli rRNA inh 9, FN deposit inh -4, PGC1a acetyl inh -17, HIV Env fusion -6 and DENV2 CPE rescue 12.
Cc1ccc(C)c(NC(=O)C2CCCN(S(=O)(=O)c3ccc4[nH]c(=O)ccc4c3)C2)c1 (stereo not given) was read as Ecoli rRNA inh 3, FN deposit inh -7, HIV Env fusion 24, DENV2 CPE rescue -5 and PglD inh 1.
Screening CCCC(=O)N1CC2(CCN(C)CC2)c2c(n(C)c3cc(OC)ccc23)[C@@H]1CO returned Ecoli rRNA inh 5, PGC1a acetyl inh -5 and DENV2 CPE rescue 64*.
For CCNC(=O)Nc1ccc2c(c1)C(=O)N(C)[C@@H]1CC[C@H](CC(=O)NCc3ccc(F)cc3)O[C@H]1CO2 the results were Ecoli rRNA inh 0, FN deposit inh -12, PGC1a acetyl inh 0, HIV Env fusion 13[16.7 µM], DENV2 CPE rescue 55* and PglD inh 19.
For CCOC(=O)C1CCCN(C(=O)CSc2ccc(Br)cc2)C1 (stereo not given) the results were PGC1a acetyl inh 78*.
Screening Clc1ccc(N=c2ssnc2Cl)nc1 returned Ecoli rRNA inh 20, FN deposit inh -13, PGC1a acetyl inh 12, HIV Env fusion -68 and DENV2 CPE rescue 1.
`C[C@@H]1CCCCO[C@H](CN(C)C(=O)Nc2ccc(F)cc2)[C@@H](C)CN([C@H](C)CO)C(=O)c2cc(NS(=O)(=O)c3ccccc3)ccc2O1` gave Ecoli rRNA inh -1, PGC1a acetyl inh -14, HIV Env fusion 1[16.7 µM], DENV2 CPE rescue 10 and PglD inh 2.
Screening C[C@H]1CN([C@@H](C)CO)C(=O)c2cccc(NC(=O)Nc3ccc(C(F)(F)F)cc3)c2O[C@@H]1CN(C)CC1CC1 returned Ecoli rRNA inh -12, PGC1a acetyl inh -29, HIV Env fusion -13[16.7 µM], DENV2 CPE rescue 31* and PglD inh 1.
`C[C@@H]1CN([C@H](C)CO)C(=O)c2cc(NS(=O)(=O)c3ccc(F)cc3)ccc2O[C@@H](C)CCCCO[C@@H]1CN(C)C(=O)NC1CCCCC1` gave Ecoli rRNA inh -2, FN deposit inh -11, PGC1a acetyl inh 0, HIV Env fusion -110[16.7 µM], DENV2 CPE rescue 14 and PglD inh 2.
For CCC(C(=O)NC(C)(C)C)n1c(C(c2ccccc2)c2ccccc2)nc2ccccc21 (stereo not given) the results were Ecoli rRNA inh -4, FN deposit inh -4, HIV Env fusion 86* and DENV2 CPE rescue -10.
`C[C@@H]1CCCCO[C@@H](CN(C)C(=O)Nc2cccc3ccccc23)[C@H](C)CN([C@H](C)CO)C(=O)c2cc(NC(=O)CCC(F)(F)F)ccc2O1` gave Ecoli rRNA inh 0, FN deposit inh 4, PGC1a acetyl inh -25, HIV Env fusion -3[16.7 µM], DENV2 CPE rescue 99* and PglD inh 1.
For O=C(C[C@@H]1C=C[C@@H](NC(=O)c2cccnc2)[C@@H](CO)O1)NCCN1CCCCC1 the results were Ecoli rRNA inh 4, FN deposit inh 8, PGC1a acetyl inh -1, DENV2 CPE rescue 2 and PglD inh 0.
COc1ccccc1-c1ccc2c(c1)[C@H]1[C@H](CCN1S(=O)(=O)c1ccccc1F)[C@@H](CO)N2 was read as Ecoli rRNA inh 4, FN deposit inh -13, PGC1a acetyl inh -12, DENV2 CPE rescue 9 and PglD inh -1.
Cc1noc(C)c1S(=O)(=O)N(C)C[C@H]1OCCCC[C@H](C)Oc2ccc(NC(=O)Nc3ccc(F)cc3)cc2C(=O)N([C@@H](C)CO)C[C@@H]1C was read as Ecoli rRNA inh -1, FN deposit inh -3, PGC1a acetyl inh -2, HIV Env fusion 21[16.7 µM], DENV2 CPE rescue 73* and PglD inh 42.
For N#C/C(=C/c1ccc(Sc2nc3ccccc3[nH]2)o1)c1cccc(F)c1 the results were PGC1a acetyl inh 6, HIV Env fusion 87* and PglD inh 3.
For CCNC(=O)C[C@@H]1CC[C@H]2[C@@H](COC[C@@H](O)CN2S(=O)(=O)c2ccc(Oc3ccccc3)cc2)O1 the results were Ecoli rRNA inh 4, FN deposit inh -7, PGC1a acetyl inh -2, DENV2 CPE rescue 3 and PglD inh -1.
For O=C(Nc1ccc(F)cc1)N1CC(=O)N2[C@@H](CO)[C@H](c3ccc(C#Cc4ccc(F)cc4)cc3)[C@@H]2C1 the results were Ecoli rRNA inh -16, FN deposit inh 7, PGC1a acetyl inh 9 and DENV2 CPE rescue 5.
C[C@@H]1CCCCO[C@H](CN(C)CC2CCCCC2)[C@H](C)CN([C@@H](C)CO)C(=O)c2cc(NC(=O)Nc3cccc4ccccc34)ccc2O1 was read as Ecoli rRNA inh -53*, PGC1a acetyl inh -14, HIV Env fusion 9[16.7 µM], DENV2 CPE rescue 11 and PglD inh 8.
`COc1cccc(NC(=O)CCN2C(=O)C3CC=CCC3C2=O)c1` (stereo not given) gave Ecoli rRNA inh 2, FN deposit inh -2, PGC1a acetyl inh 4, HIV Env fusion -47, DENV2 CPE rescue 29* and PglD inh 2.
For O=C(N[C@H]1CC[C@H](CCNS(=O)(=O)c2ccccc2)O[C@@H]1CO)c1cccnc1 the results were Ecoli rRNA inh 1, PGC1a acetyl inh -4, HIV Env fusion 2[16.7 µM], DENV2 CPE rescue -5 and PglD inh 0.
c1ccc(-c2csc3ncnc(NCCN4CCOCC4)c23)cc1 was read as FN deposit inh 10, PGC1a acetyl inh 16 and HIV Env fusion 78*.
Cc1nnc(SCC(=O)Nc2ccccc2F)n1Cc1ccco1 was read as Ecoli rRNA inh 14, FN deposit inh 0, PGC1a acetyl inh -1, HIV Env fusion -11, DENV2 CPE rescue 64* and PglD inh 0.
Screening CO[C@H]1CN(C)C(=O)c2ccc(NC(=O)C3CC3)cc2OC[C@@H](C)N(Cc2cccc(F)c2)C[C@H]1C returned Ecoli rRNA inh -3, FN deposit inh -1, PGC1a acetyl inh -1, HIV Env fusion 1[16.7 µM] and PglD inh 4.
CC(C)(C)C(=O)c1sc(Nc2ccccc2)nc1N was read as Ecoli rRNA inh -39*, PGC1a acetyl inh -24 and PglD inh -2.
For CCCn1c(=S)[nH]c2cc(C(=O)N(CCO)Cc3ccccc3)ccc2c1=O the results were Ecoli rRNA inh -30*, FN deposit inh 2, PGC1a acetyl inh 5, HIV Env fusion 2, DENV2 CPE rescue 9 and PglD inh 1.

Source: PubChem BioAssay (Broad Institute)
